Reference: article PMC11626521 (RSC Advances, 2024)

Legend:
Assay in all cases: anti-proliferation assay
HCT-116 = assay type: cell-based, human; conditions: read-out: IC50 HCT-116; 72 h treatment, CCK8
Summary of the method: (§1)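 Seeding was 4000 cells per well, with overnight adherence. Media: HGC-27 and GES-1 in RPMI 1640; HT-29 and HCT-116 in McCoy's 5A; HeLa in DMEM; all with 10% FBS and 1% penicillin–streptomycin, 37 °C, 5% CO2. Test compounds ran 0–500 μM in 3-fold dilutions for 72 h. Read-out was CCK8 (0.5 mM WST-8, 10 μM PMS) for 0.5–2 h, absorbance 450 nm, IC50 from viability. SI = IC50(GES-1)/IC50(HGC-27).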

GES-1 = assay type: cell-based; conditions: read-out: IC50 GES-1; normal human gastric mucosa cell line, 72 h treatment, CCK8
Summary of the method: as §1

HGC-27 = assay type: cell-based, human
Summary of the method: as §1

HeLa = assay type: cell-based, human; conditions: read-out: IC50 HeLa; 72 h treatment, CCK8
Summary of the method: as §1

HT-29 = assay type: cell-based, human; conditions: read-out: IC50 HT-29; 72 h treatment, CCK8
Summary of the method: as §1

IC50 (HCT-116): 3.32 ± 0.3 µM
IC50 (HeLa): 3.43 ± 0.33 µM
IC50 (HT-29): 4.6 ± 0.55 µM
Structure (SMILES): O=c1[nH]cc(F)c(=O)[nH]1 [5-FU]
IC50 (GES-1): 4.03 ± 0.19 µM
SI (GES-1/HGC-27) (HGC-27; SI = IC50 (GES-1)/IC50 (HGC-27)): 0.85
IC50 (HGC-27; read-out: IC50 HGC-27, 72 h treatment, CCK8): 4.75 ± 0.18 µM
